B-score data for 109 compounds are collected here from PubChem BioAssay AID2648 (Johns Hopkins Ion Channel Center, 2010).

Screen size: about 310,000 compounds; about 1,100 (0.35%) were called active.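 How the source made its calls: active means fluorescence ratio B-score, a plate-corrected score, at least three library SD, with initial intensity B-score within 5 SD; inactive means the rest.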 The sample as a whole holds a higher share of actives than the screen did.

For the assay, the target named is Potassium voltage-gated channel subfamily KQT member 1 (Homo sapiens) (UniProt P51787). The assay is described as follows: human KCNQ1 current enhancers – cell-based, thallium flux, high-throughput, primary screen (AID 2648). The conditions noted are these: CHO-K1 KCNQ1, thallium flux FluxOR fluorescence, at 10 µM; active compounds read high. The method, boiled down: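 System: CHO-K1 cells stably expressing KCNQ1 / Medium: assay buffer for compound exposure, DMSO matched across wells / Reagent: thallium- and potassium-containing depolarizing buffer / Compound: one concentration, matched DMSO / Incubation: 20 min compound pretreatment at room temperature / Measured by: kinetic FluxOR fluorescence, 10 s baseline plus 110 s post-stimulus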
Sequence of Potassium voltage-gated channel subfamily KQT member 1 (Homo sapiens) (P51787 whole entry, looked up): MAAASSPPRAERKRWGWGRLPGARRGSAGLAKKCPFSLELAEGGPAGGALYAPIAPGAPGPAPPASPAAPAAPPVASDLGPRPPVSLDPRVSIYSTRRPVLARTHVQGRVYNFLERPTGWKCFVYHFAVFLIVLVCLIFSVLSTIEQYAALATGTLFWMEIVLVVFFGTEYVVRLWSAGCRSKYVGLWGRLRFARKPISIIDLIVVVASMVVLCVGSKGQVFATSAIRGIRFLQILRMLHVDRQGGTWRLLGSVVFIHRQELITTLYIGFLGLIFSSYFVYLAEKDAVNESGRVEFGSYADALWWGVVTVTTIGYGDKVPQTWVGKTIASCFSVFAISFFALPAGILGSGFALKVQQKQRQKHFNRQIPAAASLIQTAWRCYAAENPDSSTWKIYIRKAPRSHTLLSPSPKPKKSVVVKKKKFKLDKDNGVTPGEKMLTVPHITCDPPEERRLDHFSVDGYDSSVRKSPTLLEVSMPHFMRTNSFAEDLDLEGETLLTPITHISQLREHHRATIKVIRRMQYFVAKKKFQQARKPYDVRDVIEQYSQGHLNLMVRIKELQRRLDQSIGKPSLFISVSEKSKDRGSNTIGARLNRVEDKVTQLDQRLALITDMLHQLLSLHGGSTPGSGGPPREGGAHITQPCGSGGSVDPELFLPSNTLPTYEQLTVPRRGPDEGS
Take `COc1cccc2sc(N(CCCN(C)C)C(=O)CCS(=O)(=O)c3ccccc3)nc12`: the B-score is 8 (active).
With `COc1cccc2cc(C(=O)NCc3ccc(C)cc3)c(=N)oc12`, the B-score result was “inactive”.
`CCOC(=O)C1=C(C)Nc2sc(C(=O)c3ccc(Br)cc3)c(N)c2C1c1ccc(C(=O)OC)cc1` (centres undefined): the B-score entry was “inactive”.
In the case of `Cc1[nH][nH]c(=O)c1C(c1ccc(-c2ccc(Cl)cc2)o1)c1c(C)[nH][nH]c1=O` it was 25 (active).
For `Cc1cccc(NC(=O)NC(=S)NC(=O)c2ccccc2)c1`, the B-score entry is “inactive”.
In the case of `COc1ccccc1OCc1nc2ccccc2s1` it was “inactive”.
Take `O=C(O)C1CCCN1S(=O)(=O)c1ccc(Br)cc1` (centres undefined): the B-score entry is “inactive”.
`Oc1ccc2ccccc2c1N=Nc1nccs1`: the B-score was 21 (active).
In the case of `CCNC(=S)Nc1ccc(OC(F)(F)F)cc1` it was “inactive”; in that of `O=C(N/N=C\c1cc2c(cc1Cl)OCO2)c1ccc(Br)s1`, “inactive”; in that of `O=C(c1ccc(F)cc1)c1cn(Cc2ccc(F)cc2)c2cc3c(cc2c1=O)OCCO3`, “inactive”.
For `COc1ccc(C(=O)NC(=S)NC2CCCCC2)cc1`, the B-score result is “inactive”.
On to `CC(=O)NS(=O)(=O)c1ccc(NC(=O)/C=C/c2ccccc2Cl)cc1`, for which the B-score result is “inactive”.
Turning to `CC1(C)C2CC[C@]3(C)C(CC=C4[C@@H]5C[C@@](C)(CO)CC[C@]5(C(=O)O)CC[C@]43C)[C@@]2(C)CC[C@@H]1O` (some centres undefined), the B-score entry is “inactive”.
In the case of `CC1(C)CC[C@]2(C(=O)O)CC[C@]3(C)C(=CCC4[C@@]5(C)CC[C@H](O)C(C)(C)C5[C@H](O)C[C@]43C)[C@@H]2C1` (some centres undefined) it was 10 (active).
In the case of `COc1ccc(/C=C2\SC(=N)N(c3ccc(F)cc3)C2=O)cc1` it was “inactive”; in that of `O=C(NC1CCCCC1)c1ccc(-c2ccc(Cl)cc2)o1`, “inactive”; in that of `O=C1NC(c2ccccc2)CCC1(Cl)Cl` (centres undefined), “inactive”.
In the case of `O=C1N[C@@H](Cc2ccccc2)C(=O)N2[C@H]1C[C@]1(Br)c3ccccc3N(S(=O)(=O)c3ccccc3)[C@H]21` it was “inactive”.
Consider `NNc1nc2c(Cl)cccc2s1`, for which the B-score entry was “inactive”.
Take `Cc1cccn2cc(-c3cccc(S(=O)(=O)N4CCCCC4)c3)nc12`: the B-score entry was “inactive”.
For the compound `COc1ccc(C(=O)NC(=S)NNC(=O)c2c(-c3ccccc3)noc2C)cc1`, the B-score result is “inactive”.
In the case of `CCCOc1ccc(C(=O)C(CCC(CNCC)C(=O)c2ccc(OCCC)cc2)CNCC)cc1` (centres undefined), the B-score entry was “inactive”.
In the case of `Cc1c(C(=O)NC(C)C2CC3CCC2C3)cccc1[N+](=O)[O-]` (centres undefined) it was “inactive”; in that of `CCO[C@H]1OC(C(=O)Nc2ccccc2)=C[C@@H](C2CC2)[C@@H]1CCCO`, “inactive”.
In the case of `CCCc1ccc(OCC(=O)NNC(=S)NC(=O)c2ccco2)cc1` it was 10 (active); in that of `Cc1ccc2sc(N(CCN(C)C)C(=O)/C=C/c3cccs3)nc2c1C`, “inactive”.
In the case of `COC(=O)c1ccccc1NC(=O)C1CCN(S(=O)(=O)c2cc(OC)ccc2OC)CC1` it was “inactive”; in that of `O=C(Oc1ccc(Br)cc1)c1cccnc1`, “inactive”.
In the case of `CCOC(=O)N1CCN(C(=O)C(C)NC(=O)c2ccco2)CC1` (centres undefined), the B-score result was “inactive”.
Consider `CC1=C/C(=N\OS(=O)(=O)c2ccccc2)C=CC1=O`, for which the B-score is 9 (active).
Take `Cc1ccc(OCC(=O)NCCCNC(=O)c2ccco2)cc1C`: the B-score result was “inactive”.
Regarding `Cc1cccc(-n2c(C)cc(/C=N/NC(N)=S)c2C)c1`, the B-score is 8 (active).
As to `Cc1ccc(S(=O)(=O)N(C)C)cc1NC(=O)COC(=O)/C=C/c1cccs1`, the B-score result was “inactive”.
For `CCc1cc2c(=O)c(-c3ccon3)c(N)oc2cc1OC`, the B-score result was “inactive”.
In the case of `CCOC(=O)c1sc(=S)n2c1[nH]c(=O)c1ccc(C(=O)OC)cc12` it was 59 (active).
As to `Cc1ccc(NC2CCCN(C(=O)CCC3(C)CC3)C2)cc1C` (centres undefined), the B-score result was “inactive”.
As to `CCCCNC(=O)c1ccc(-n2c(=S)[nH]c3ccccc3c2=O)cc1`, the B-score result is “inactive”.
As to `Cc1ccc(O)c(NC(=O)COc2cc(C)ccc2C)c1`, the B-score entry is “inactive”.
As for `S=c1ccc2ccccc2[nH]1`, the B-score entry is “inactive”.
In the case of `Cc1cccc(C(=O)N2CCN(S(=O)(=O)N3CCCCC3)CC2)c1` it was “inactive”; in that of `CC(C)(C)c1ccc(Cn2nnc3c(=O)[nH]c(C4CCCN(C(=O)c5ccco5)C4)nc32)cc1` (centres undefined), “inactive”.
Consider `Cc1ccc(NC(=O)c2cc3ccccc3o2)cc1`, for which the B-score entry is “inactive”.
As to `CCCCC(=O)Nc1ccc2c(c1)C(=O)NC2=O`, the B-score result was “inactive”.
`O=C(COc1cc2oc(=O)c3c(c2cc1Cl)CCC3)NCCCN1CCOCC1`: the B-score entry was “inactive”.
Turning to `Cc1ccc(CNC(=O)CCC(=O)N2CC(C)Sc3ccccc32)cc1` (centres undefined), the B-score entry was “inactive”.
For `Cc1cccc(-n2c(C)cc(/C=N\NC(=O)c3cccs3)c2C)c1`, the B-score entry is “inactive”.
Take `COc1ccc(OC)c(CCNC(=O)c2nn(C)c3c2CS(=O)(=O)c2ccccc2-3)c1`: the B-score result is “inactive”.
In the case of `Oc1ccc(N=Nc2nccs2)c(O)c1` it was “inactive”.
In the case of `CCn1c(O)c(N=NC(=O)c2cccc(S(=O)(=O)N3CCCCC3)c2)c2ccccc21` it was “inactive”; in that of `O=C(NC(=S)NC1CCCCC1)c1ccc(Cl)cc1`, 9 (active).
In the case of `CC(C)C(=O)Nc1ccc(C(=O)NNC(=O)c2cccs2)cc1` it was “inactive”.
Turning to `CN1CCCN(C(=O)C2CCCCC2)CC1`, the B-score entry is “inactive”.
For the compound `Cc1sc(NC(=O)C2=COCCO2)c(C#N)c1C`, the B-score entry is “inactive”.
In the case of `Clc1ccc(C[n+]2cc(-c3ccc(Cl)cc3)n3c2CCC3)cc1` it was “inactive”; in that of `CC(=O)C12CC(C)=C(C)CC1CC1C3CCC4=CC(=O)CCC4(C)C3CCC12C` (centres undefined), “inactive”.
`OC(CNC1CCCC1)COc1ccc(F)cc1` (centres undefined): the B-score entry is “inactive”.
In the case of `Cc1nn(C)c(C(=O)NNC(=S)NC2CCCCC2)c1Cl` it was “inactive”; in that of `CC(OC(=O)C1CC(=O)N(Cc2ccccc2)C1)C(=O)Nc1ccccc1[N+](=O)[O-]` (centres undefined), “inactive”.
In the case of `O=C(Oc1c(-c2ccco2)oc2ccccc2c1=O)c1cccnc1` it was 15 (active); in that of `CCN(CC)S(=O)(=O)c1ccc(Cl)c(NC(=O)c2ccncc2)c1`, “inactive”.
As for `COc1ccc(CC(=O)n2nc(-c3cccnc3)nc2N)cc1`, the B-score entry was “inactive”.
For the compound `CCCCNC(=O)CN1C(=O)NC(Cc2ccccc2)(Cc2ccccc2)C1=O`, the B-score result is “inactive”.
In the case of `CCOC(=O)c1c(C)nn(-c2ncccc2NC(=O)CCC(=O)O)c1C` it was “inactive”; in that of `COC(=O)c1sc(NC(=S)NC(=O)c2ccc(C)cc2)nc1C`, 18 (active); in that of `O=C(Nc1cccn(Cc2ccccc2Cl)c1=O)NC1CCCCC1`, “inactive”.
In the case of `CN(CC(=O)Nc1ccc(Cl)cc1)C(=O)CNC(=O)c1ccc2ccccc2c1` it was “inactive”.
For the compound `Cc1ccc(-n2c(C)cc(/C=N\NC(=O)CC(=O)NC(C)C)c2C)cc1`, the B-score result is “inactive”.
In the case of `Oc1ccc(Br)cc1C=Nc1ccc2[nH]ncc2c1` it was “inactive”.
In the case of `Oc1c(Cl)cc(Cl)cc1/C=N/c1ncn[nH]1` it was 9 (active); in that of `CCCCNC(=O)C1CCCNC1=O` (centres undefined), “inactive”; in that of `CCn1c(=S)[nH]c2sc3c(c2c1=O)CCCCC3`, 92 (active).
In the case of `Cc1nnc(Nc2ccccc2F)s1` it was “inactive”.
For `CCC1(C)Cc2c(sc3nc4n(c(=O)c23)CCCS4)CO1` (centres undefined), the B-score result is “inactive”.
In the case of `Cc1cc(C)c(C#N)c(SCC(=O)NN2CC(=O)N(c3ccccc3F)CC2=O)n1` it was “inactive”; in that of `O=c1c(-c2cccc(Cl)c2)c[nH]n1-c1ccccc1`, “inactive”.
In the case of `CCOC(=O)c1c(NC(=S)NC)sc2c1CCCC2` it was 77 (active).
In the case of `CCN(CC)N=Nc1cccc(NC(C)=O)c1` it was “inactive”; in that of `CCc1[nH]nc(C(=O)N2CCCC(CNS(=O)(=O)c3cccs3)C2)c1C` (centres undefined), “inactive”; in that of `Cc1cccc(NC(=O)c2ccc([N+](=O)[O-])o2)c1`, “inactive”.
With `CCc1ccc(Oc2coc3cc(O)ccc3c2=O)cc1`, the B-score entry was “inactive”.
For the compound `CCCCn1c(=S)[nH]c2ncccc2c1=O`, the B-score was 10 (active).
In the case of `Clc1cccc(N=C2NN=C(c3ccc4c(c3)OCCO4)CS2)c1` it was “inactive”.
Turning to `CC(Oc1ccc2ccccc2c1)C(=O)NNC(=S)NC(=O)c1ccco1` (centres undefined), the B-score is 38 (active).
As to `Cc1ccc(C(=O)CN2C(=O)NC3(CCc4ccccc43)C2=O)c(C)c1` (centres undefined), the B-score result is “inactive”.
In the case of `CC(=O)Nc1sc2c(c1C(c1cccc(F)c1)N1CCN(CCO)CC1)CCCC2` (centres undefined), the B-score entry was “inactive”.
In the case of `COc1cccc2sc(NNC(=O)c3nc4ccccc4s3)nc12` it was 28 (active); in that of `Cc1sc2ncnc(N3CCC(C(=O)Nc4nc5ccc(Cl)cc5s4)CC3)c2c1C`, “inactive”; in that of `NC(=O)c1c(Nc2nc3c(F)cccc3s2)sc2c1CCCC2`, “inactive”.
For `Cc1cccc(-c2nc3ccccc3c(=O)n2NC(=O)Cc2ccc(Cl)cc2)c1`, the B-score entry is “inactive”.
On to `Cc1ccc(C(=O)NNC(=O)C(C)Oc2ccc3ccccc3c2)o1` (centres undefined), for which the B-score result is “inactive”.
In the case of `CC1CCN(c2ccc(-c3ccc(NC(=O)c4ccco4)cc3)nn2)CC1` it was “inactive”; in that of `COC(=O)c1sccc1NC(=O)CSc1ccccc1NS(=O)(=O)c1cc(Cl)ccc1Cl`, 12 (active).
In the case of `NC(=O)Cc1ccc2c(c1)[nH]c1ccccc12` it was “inactive”; in that of `COCCNC(=O)CN1C(=O)CSc2ncccc21`, “inactive”; in that of `O=C(Nc1cccc(Cl)c1)Nc1nnc(-c2ccccc2)o1`, “inactive”.
In the case of `CCc1nccn1CCC(=O)N1CCCC(N2CCN(c3ccccc3F)CC2)C1` (centres undefined) it was “inactive”; in that of `Oc1c(Cl)cc(Cl)c(Cl)c1Cc1c(O)c(Cl)cc(Cl)c1Cl`, 87 (active); in that of `O=C(Nc1ccc2ccccc2c1)/C(=C/c1cccc(Br)c1)NC(=O)c1ccco1`, “inactive”.
Take `O=C(c1cccs1)n1nc(NCc2ccccc2)nc1NCc1ccccc1`: the B-score entry is “inactive”.
Regarding `Cc1cc2occ(CC(=O)NNC(=O)c3ccccc3F)c2cc1C`, the B-score entry is “inactive”.
`Cc1cccc(C(=O)NC(=S)N(C)C2CCCCC2)c1`: the B-score is 16 (active).
In the case of `CC(C)Cc1nc(Nc2ccc(S(=O)(=O)N3CCCC3)cc2)c2nnn(Cc3ccccc3)c2n1` it was “inactive”; in that of `O=C(CNS(=O)(=O)c1ccc(Br)s1)NCc1ccc2c(c1)OCO2`, “inactive”; in that of `CCCc1ccc(OCCNC(=O)c2ccco2)cc1`, “inactive”.
In the case of `CCOc1ccc(N(CC)S(=O)(=O)c2cccc3nsnc23)cc1` it was “inactive”; in that of `Cc1cc(C)nc(N2CCC(C(=O)Nc3ccc4c(c3)OCCO4)CC2)n1`, “inactive”.
In the case of `COc1ccc(N(CC(=O)NCc2ccc(F)cc2)C(=O)CCC(=O)Nc2nccs2)cc1` it was “inactive”; in that of `c1ccc2c(c1)OCC(CNc1ncnc3nc[nH]c13)O2` (centres undefined), 8 (active).
